The results in this text go back to the array DNA melting data of Ke et al. (doi:10.1101/2024.01.08.574731).

The nature of data set [1]: folding enthalpy; higher = less favourable; fluorescence melt of hairpins on a sequencing array, two-state fit. As to conditions: sodium 0.088 M. The essentials: (§1)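 Library hairpins on a sequenced MiSeq flow cell carried annealed Cy3 and quencher oligos, and their Cy3 fluorescence was imaged in 50 mM Na-HEPES pH 8.0 with 25 mM NaCl, in 2.5 °C steps up to 60 °C. Signals were normalised to Cy3 before quenching and to control constructs. Melting temperature and folding enthalpy were obtained from bootstrapped two-state fits, combined by inverse-variance weighting across four replicates, and the fitted temperatures were then raised by 9.35 °C to match UV melts.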

Data set [2] in a line: melting temperature; fluorescence melt of hairpins on a sequencing array, two-state fit, raised by 9.35 °C to match UV melts. As to conditions: sodium 0.088 M. The procedure, abridged: as §1

For GGAGACGAAAGTCCTTCC ((((((....)))..))), in data set [1], the folding enthalpy was -21.1 kcal/mol. In addition, the Tm in data set [2] stood at 42.6 °C.
The matching figures for GGAGACGAAAGTCGTTCC ((((((....)))..))): -11.8 kcal/mol and 36.7 °C.
For the sequence GGAGACGAAAGTCTGTCC ((((((....)))..))), in data set [1], the folding enthalpy is -11.2 kcal/mol. Also, in data set [2], the Tm came to 34.5 °C.
The corresponding values for GGAGAGACGAAAGTCTCC (((..(((....)))))) are -9.49 kcal/mol and 44 °C.
The corresponding values for GGAGAGCGAAAGCTATCC (((.(((....))).))) are -42.1 kcal/mol and 57.6 °C.
The corresponding values for GGAGAGCGAAAGCTTCC (((.(((....)))))) are -18.2 kcal/mol and 44.5 °C.
GGAGAGGGAAACCCCTCC ((((.((....)).)))): the folding enthalpy in data set [1] was -28.6 kcal/mol. Further, in data set [2], the Tm was found to be 45 °C.
The corresponding values for GGAGAGGGAAACTTCTCC (((((.(....).))))) are -26.8 kcal/mol and 44.3 °C.
For the sequence GGAGATCGAAAGATATCC (((.(((....))).))), the folding enthalpy in data set [1] was -43.2 kcal/mol. Moreover, in data set [2], the Tm turned out to be 49.6 °C.
For GGAGATCGAAAGATTCC (((.(((....)))))), the folding enthalpy in data set [1] is -18.9 kcal/mol. Moreover, the Tm in data set [2] worked out at 36 °C.
For the sequence GGAGATGAAAATCTCC ((((((....)))))), in data set [1], the folding enthalpy is -36.2 kcal/mol. Also, in data set [2], the Tm came to 57.6 °C.
The matching figures for GGAGATGGAAACGTCTCC (((((.(....).))))): -36.9 kcal/mol and 49.5 °C.
The matching figures for GGAGCAGAAATGCTCC ((((((....)))))): -36.9 kcal/mol and 62.3 °C.
The matching figures for GGAGCAGGAAACCGCTCC (((((.(....).))))): -34.1 kcal/mol and 55.2 °C.
Consider GGAGCCACGAAAGTGTCC (((..(((....)))))), for which the folding enthalpy in data set [1] was -8.88 kcal/mol. In addition, in data set [2], the Tm came out at 28.5 °C.
The matching figures for GGAGCCGAAAGGCGCTCC ((((((....)))..))): -9.71 kcal/mol and 47.9 °C.
The matching figures for GGAGCCGAAAGGCTTTCC ((((((....)))..))): -7.92 kcal/mol and 43.8 °C.
For GGAGCCGGAAACGACTCC ((((.((....)).)))), the folding enthalpy in data set [1] was -55.2 kcal/mol. Further, the Tm in data set [2] was found to be 52 °C.
The matching figures for GGAGCGCCGAAAGGCTCC (((..(((....)))))): -14.7 kcal/mol and 44.2 °C.
The corresponding values for GGAGCGGGAAACCGCCCC ((.((((....)))).)) are -16.3 kcal/mol and 56.7 °C.
The corresponding values for GGAGCGTCGAAAGACTCC (((..(((....)))))) are -13.7 kcal/mol and 31.4 °C.
With GGAGCTCGAAAGAGATCC (((.(((....))).))), the folding enthalpy in data set [1] was -44 kcal/mol. Also, the Tm in data set [2] was found to be 64 °C.
The matching figures for GGAGCTCGAAAGAGTCC (((.(((....)))))): -17.8 kcal/mol and 48.2 °C.
With GGAGCTGAAAAGCTCC ((((((....)))))), in data set [1], the folding enthalpy was -37.5 kcal/mol. In addition, in data set [2], the Tm is 68.9 °C.
The matching figures for GGAGCTGGAAACAACTCC ((((.((....)).)))): -31.2 kcal/mol and 42.6 °C.
The corresponding values for GGAGCTGGAAACGGCTTC (.(((.(....).))).) are -25.9 kcal/mol and 41.5 °C.
Regarding GGAGGACGAAAGTCTTCC (((.(((....))).))), in data set [1], the folding enthalpy is -30.1 kcal/mol. Further, in data set [2], the Tm is 53.5 °C.
The matching figures for GGAGGAGGAAACTCCTTC (.(((((....))))).): -28.7 kcal/mol and 53.4 °C.
The corresponding values for GGAGGCCCGAAAGGGTCC (((..(((....)))))) are -12 kcal/mol and 42.6 °C.
The corresponding values for GGAGGCCGAAAGGCTTCC (((.(((....))).))) are -28.9 kcal/mol and 64.2 °C.
As for GGAGGCGAAAGCCTCTCC ((((((....)))..))), the folding enthalpy in data set [1] is -8.68 kcal/mol. Further, the Tm in data set [2] came to 54.2 °C.
GGAGGCGGAAACGCTTCC (((.(((....))).))): the folding enthalpy in data set [1] was -36.9 kcal/mol. Moreover, the Tm in data set [2] came to 55.2 °C.
As for GGAGGGCGAAAGCCTCC (((.(((....)))))), the folding enthalpy in data set [1] is -18.7 kcal/mol. In addition, the Tm in data set [2] is 61.9 °C.
The matching figures for GGAGGGGGAAACCCCTCC (((((((....))))))): -32 kcal/mol and 69.3 °C.
GGAGGGGGAAACCCCTTC (.(((((....))))).): in data set [1], the folding enthalpy was -24.1 kcal/mol. Besides, the Tm in data set [2] was 50.6 °C.
The corresponding values for GGAGGTGGAAACACCTTC (.(((((....))))).) are -29 kcal/mol and 51.4 °C.
The matching figures for GGAGGTGGAAACACTTCC (((.(((....))).))): -35.2 kcal/mol and 48.2 °C.
Turning to GGAGGTGGAAACATCTCC ((((.((....)).)))), the folding enthalpy in data set [1] was -44.1 kcal/mol. Besides, the Tm in data set [2] was found to be 49.1 °C.
Regarding GGAGGTGGAAACGCTTCC (((.(.(....).).))), in data set [1], the folding enthalpy was -23.3 kcal/mol. The Tm in data set [2] is 34.3 °C.
The matching figures for GGAGTAACGAAAGTTTCC (((..(((....)))))): -16.6 kcal/mol and 30.7 °C.
As for GGAGTACGAAAGTAGTCC (((.(((....))).))), the folding enthalpy in data set [1] is -40.4 kcal/mol. For the same sequence, in data set [2], the Tm stood at 55.2 °C.
The matching figures for GGAGTCCGAAAGGAATCC (((.(((....))).))): -41.5 kcal/mol and 56.4 °C.
With GGAGTCGAAAGACAATCC ((((((....)))..))), in data set [1], the folding enthalpy is -15.4 kcal/mol. Also, in data set [2], the Tm came out at 32.5 °C.
The corresponding values for GGAGTCGAAAGACATTCC ((((((....)))..))) are -12.7 kcal/mol and 27.9 °C.
The corresponding values for GGAGTCGAAAGACCCTCC ((((((....)))..))) are -16.7 kcal/mol and 48 °C.
For GGAGTCGAAAGACGTCC ((((((....))).))), the folding enthalpy in data set [1] was -14.7 kcal/mol. Also, the Tm in data set [2] came out at 46 °C.
The matching figures for GGAGTCGCGAAAGCGTCC (((..(((....)))))): -12.3 kcal/mol and 34.1 °C.
The corresponding values for GGAGTCGGAAACAACTCC (((((.(....).))))) are -32.6 kcal/mol and 41.5 °C.
The matching figures for GGAGTCGGAAACGATTCC (((.(((....))).))): -30.1 kcal/mol and 50.3 °C.
As to GGAGTCGGAAACGGCTCC ((((.((....)).)))), in data set [1], the folding enthalpy was -45.8 kcal/mol. Moreover, in data set [2], the Tm is 61 °C.
The corresponding values for GGAGTCTCGAAAGAGTCC (((..(((....)))))) are -20.1 kcal/mol and 41.7 °C.
In the case of GGAGTGGGAAACCACTTC (.(((((....))))).), the folding enthalpy in data set [1] was -20.2 kcal/mol. In addition, the Tm in data set [2] was 49.4 °C.
The corresponding values for GGAGTGGGAAACTGCTCC ((((..(....)..)))) are -31.5 kcal/mol and 44.5 °C.
The matching figures for GGAGTTCCGAAAGGATCC (((..(((....)))))): -12.8 kcal/mol and 31 °C.
The matching figures for GGAGTTCGAAAGAATTCC (((.(((....))).))): -39.8 kcal/mol and 48.6 °C.
